Reference: article PMC8504815 (Clinical and Translational Science, 2021)
Entries after “also recorded” stand apart in the source; their conditions may differ.

How the values were obtained:
[1] = Blood pharmacokinetics, single ascending dose; type: in vivo, human
Method in brief: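 Ten cohorts of 8 healthy adults aged 18–65 were randomized 3:1 to one fasted oral dose (0.5–600 mg) or placebo, double-blind. Blood was taken predose and at protocol timepoints up to day 8, and drug was measured by validated LC-MS/MS. Dose proportionality used regression of log Cmax and AUC on log dose, giving the slope with 90% CI.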

[2] = Blood pharmacokinetics, multiple ascending dose; type: in vivo, human; conditions: for CLss/F: apparent total body clearance from blood at steady state; for CLss/F / AUC(0-t) / Cmax: mean (SD); for half-life: terminal half-life; for half-life / Tmax: median (minimum-maximum)
Method in brief: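 Fasted healthy subjects with asymptomatic atopic diathesis were randomized 3:1 to oral drug or placebo, q.d. or b.i.d., through day 12. Blood was sampled predose and to 24 h on day 1 (b.i.d. to 12 h), then at trough and 2 h postdose. Urine was also collected. Assay was LC-MS/MS. Log Cmax/AUC was regressed on log dose (slope, 90% CI).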

Food effect = type: in vivo, human; conditions: for MRT: mean (SD)
BTK = BTK (Homo sapiens, UniProt Q06187); assay: BTK occupancy in blood; type: in vivo
Chain of BTK (Q06187 whole entry): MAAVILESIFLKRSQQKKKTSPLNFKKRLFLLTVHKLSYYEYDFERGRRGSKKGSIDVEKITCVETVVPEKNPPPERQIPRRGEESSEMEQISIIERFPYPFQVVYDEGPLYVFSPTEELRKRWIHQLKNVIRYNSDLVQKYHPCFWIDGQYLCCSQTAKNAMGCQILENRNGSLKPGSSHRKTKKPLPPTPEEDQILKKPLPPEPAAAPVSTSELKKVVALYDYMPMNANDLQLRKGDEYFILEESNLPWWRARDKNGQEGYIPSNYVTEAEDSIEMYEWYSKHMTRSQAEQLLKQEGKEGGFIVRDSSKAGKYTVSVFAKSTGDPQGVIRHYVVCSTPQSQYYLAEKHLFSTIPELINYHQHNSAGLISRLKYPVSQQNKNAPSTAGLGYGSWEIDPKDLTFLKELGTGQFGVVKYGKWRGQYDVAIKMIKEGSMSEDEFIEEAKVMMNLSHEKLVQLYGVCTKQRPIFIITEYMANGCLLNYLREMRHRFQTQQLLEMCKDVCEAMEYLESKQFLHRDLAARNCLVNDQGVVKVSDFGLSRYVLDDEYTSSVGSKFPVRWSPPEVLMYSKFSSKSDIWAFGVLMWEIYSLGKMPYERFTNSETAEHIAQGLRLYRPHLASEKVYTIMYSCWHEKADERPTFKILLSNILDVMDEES

basophils = assay: Basophil activation; type: in vivo, human; conditions: for trough inhibition of CD203c: day 12; for inhibition of CD203c+ basophils, peak: 8 h on day 1
Method in brief: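 Heparinized whole blood was drawn at set timepoints from MAD subjects (healthy, asymptomatic atopic diathesis; oral q.d. or b.i.d.). It was stimulated ex vivo with anti-IgE for 25 minutes at 37°C/5% CO₂. CD63+ and CD203c+ basophils were counted as a percentage by flow cytometry and expressed as % inhibition versus baseline. Subjects with baseline CD63+ stimulation below 10% were excluded.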

skin prick test wheal = assay: Skin prick test; type: in vivo, human; conditions: MAD
Method in brief: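 MAD subjects with atopic diathesis had skin prick tests to known allergens from 7 undiluted allergens (pollens, house dust mite, cat and horse dander). Tests were done at day −1, day 1 predose/2/8 h, day 2 predose and day 12 predose/8/24/96 h. Wheal diameter was the mean of the longest and perpendicular diameters. The predose average (day −1 and day 1) was compared with the average of all 7 postdose tests.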

Safety and tolerability = type: in vivo, human; conditions: for dose-limiting toxicity: up to highest dose tested
[3] = statement in discussion, no value or reference printed; cited from earlier work
[4] = human, whole blood, oral, 100 mg, MAD 100 mg b.i.d., Day 1
[5] = human, whole blood, oral, 100 mg, MAD 100 mg b.i.d., Day 12
[6] = human, whole blood, oral, 200 mg, MAD 200 mg b.i.d., Day 12
[7] = human, whole blood, oral, 600 mg, MAD 600 mg q.d., Day 1

C=CC(=O)N(C)CCOc1c(N)ncnc1-c1cc(F)cc(NC(=O)c2ccc(C3CC3)cc2F)c1C [Remibrutinib]
dose proportionality of Cmax, AUCinf, AUClast over the full dose range ([1]; SAD cohorts): not demonstrated | half-life ([1]; human, whole blood, oral): 1 to 2 h | Tmax ([1]; human, whole blood, po): 0.5 to 1.25 h | CLss/F ([2]; MAD 100 mg b.i.d., Day 12): 255 (153) L/h | CLss/F ([2]; MAD 100 mg q.d., Day 12): 198 (88.7) L/h | CLss/F ([2]; MAD 200 mg b.i.d., Day 12): 267 (126) L/h | CLss/F ([2]; MAD 400 mg q.d., Day 12): 366 (150) L/h | CLss/F ([2]; MAD 600 mg q.d., Day 12): 521 (131) L/h | dose proportional increases of Cmax and AUC over the full dose range ([2]; MAD cohorts): not observed | time to steady-state ([2]; MAD cohorts): third day of dosing | direct renal excretion, contribution to total apparent blood clearance ([2]; across doses in all MAD cohorts, urine): ~ 1% | AUC(0-t) ([2]; human, whole blood, oral, 100 mg, AUC0–12 h, MAD 100 mg b.i.d., Day 12): 496 ng·h/mL | AUC(0-t) ([2]; human, whole blood, oral, 100 mg, AUC0–24 h, MAD 100 mg q.d., Day 12): 485 ng·h/mL | AUC(0-t) ([2]; human, whole blood, oral, 100 mg, AUClast, MAD 100 mg b.i.d., Day 12): 518 ng·h/mL | Cmax [2, 4]: 180 ng/mL | Cmax [2, 5]: 306 ng/mL | half-life ([2]; human, whole blood, oral, 100 mg, T1/2, MAD 100 mg b.i.d., Day 12): 2.84 h | Tmax [2, 4]: 1.5 h | Tmax [2, 5]: 0.775 h | AUC(0-t) ([2]; human, whole blood, oral, 200 mg, AUC0–12 h, MAD 200 mg b.i.d., Day 1): 464 ng·h/mL | AUC(0-t) ([2]; human, whole blood, oral, 200 mg, AUC0–12 h, MAD 200 mg b.i.d., Day 12): 890 ng·h/mL | AUC(0-t) ([2]; human, whole blood, oral, 200 mg, AUClast, MAD 200 mg b.i.d., Day 1): 464 ng·h/mL | Cmax ([2]; human, whole blood, oral, 200 mg, MAD 200 mg b.i.d., Day 1): 236 ng/mL | Cmax [2, 6]: 347 ng/mL | half-life ([2]; human, whole blood, oral, 200 mg, T1/2, MAD 200 mg b.i.d., Day 12): 12.4 h | Tmax [2, 6]: 0.992 h | AUC(0-t) ([2]; human, whole blood, oral, 400 mg, AUC0–24 h, MAD 400 mg q.d., Day 1): 977 ng·h/mL | AUC(0-t) ([2]; human, whole blood, oral, 600 mg, AUC0–24 h, MAD 600 mg q.d., Day 1): 1080 ng·h/mL | AUC(0-t) ([2]; human, whole blood, oral, 600 mg, AUC0–24 h, MAD 600 mg q.d., Day 12): 1230 ng·h/mL | Cmax [2, 7]: 550 ng/mL | Tmax [2, 7]: 0.75 h | MRT ([2]; human, whole blood, oral, mean residence time (MRT), multiple doses (q.d. and b.i.d.), overall statement): < 3 h | mean residence time (MRT) ([2]; multiple doses (q.d. and b.i.d.), overall statement): ~ 3 h | number of doses to steady state ([2]; overall statement in discussion): less than 5 doses | accumulation with multiple doses ([2]; q.d. and b.i.d. dosing): no pronounced accumulation; also recorded: no marked accumulation | Delay of median Tmax, fed vs fasted (Food effect; 60 mg single dose, standardized high-fat breakfast): ~ 2 h | Cmax geometric mean ratio (fed vs fasted) (Food effect; 60 mg single dose, 90% CI 0.638-1.01): 0.801 | AUClast geometric mean ratio (fed vs fasted) (Food effect; 60 mg single dose, 90% CI 1.14-1.47): 1.30 | effect of food intake on exposure (Food effect; 60 mg, fed vs fasted): no clinically relevant effect | MRT (Food effect; human, whole blood, oral, 60 mg, 60 mg single dose, Fasted): 2.29 ± 0.72 h | MRT (Food effect; human, whole blood, oral, 60 mg, 60 mg single dose, Fed): 4.17 ± 1.2 h | Tmax (Food effect; human, whole blood, oral, 60 mg, Tmax, 60 mg single dose, Fed, median (min-max)): 2.78 h | BTK occupancy in blood (BTK; MAD, doses >=50 mg, over the measured dosing period, complete = >95%): maintained complete BTK occupancy | BTK occupancy in blood (BTK; SAD, lowest dose of 0.5 mg): no BTK occupancy | lowest dose showing both complete BTK occupancy and almost complete basophil inhibition (BTK; single dose): 30 mg | trough level inhibition of CD63 (basophils; MAD 10 mg q.d., last day of dosing): 80% | trough inhibition of CD203c (basophils; MAD 100 mg b.i.d.): 63% | inhibition of CD203c+ basophils, peak (basophils; MAD 200 mg b.i.d.): 81.8% | trough inhibition of CD203c (basophils; MAD 200 mg b.i.d.): 67% | inhibition of CD203c+ basophils, peak (basophils; MAD 400 mg q.d.): 84% | inhibition of blood basophil activation (CD63 expression) (basophils; MAD daily dose >=50 mg, day 1-12 incl. day 12 predose): Near complete; also recorded: Full inhibition | basophil inhibition (CD63 expression) (basophils; SAD 60 mg, after 24 h): ~90% | inhibition of CD203c basophil activation marker (basophils; SAD 200 mg cohort, at 8 h): up to 79.4% | basophil inhibition (CD63 expression) (basophils; SAD, doses >=100 mg): almost complete inhibition | skin prick test (SPT) inhibition (skin prick test wheal; day 12 predose, >=100 mg q.d.): Near complete | average decrease in wheal size (SPT) (skin prick test wheal; doses >=100 mg q.d., across all tests, subjects with atopic diathesis): ~ 3 mm | hematomas (Safety and tolerability; 100 mg MAD cohort, after trauma / vessel puncture, resolved spontaneously): two hematomas | self-limiting epistaxis (Safety and tolerability; 600 mg MAD group, both had history of repeated epistaxis): Two subjects | headache (most common AE) (Safety and tolerability; FE cohort, 2/12): 16.7% | Subjects with at least 1 AE (Safety and tolerability; FE cohort, 7 of 12 subjects): 58.3% | incidence of AEs (Safety and tolerability; FE cohort, fasted condition): 16.7% | incidence of AEs (Safety and tolerability; FE cohort, fed condition): 50% | AE severity: Mild (Safety and tolerability; Food effect cohort, N = 12): 7 (58.3) n (%) | AE severity: Moderate (Safety and tolerability; Food effect cohort, N = 12): 1 (8.3) n (%) | Headache (Safety and tolerability; Food effect cohort, N = 12): 2 (16.7) n (%) | Nasopharyngitis (Safety and tolerability; Food effect cohort, N = 12): 1 (8.3) n (%) | Study drug-related AEs (Safety and tolerability; Food effect cohort, N = 12): 3 (25.0) n (%) | Subjects with at least 1 AE (Safety and tolerability; Food effect cohort, N = 12): 7 (58.3) n (%) | subjects with AEs suspected to be related to the study drug (Safety and tolerability; MAD cohorts, 5/48): 10.4% | incidence of AEs (subjects with at least 1 AE) (Safety and tolerability; MAD cohorts, 24 subjects on remibrutinib): 50.0% | AE severity: Mild (Safety and tolerability; MAD cohorts, all doses, N = 48): 22 (45.8) n (%) | AE severity: Moderate (Safety and tolerability; MAD cohorts, all doses, N = 48): 5 (10.4) n (%) | AE severity: Severe (Safety and tolerability; MAD cohorts, all doses, N = 48): 1 (2.1) n (%) | Headache (Safety and tolerability; MAD cohorts, all doses, N = 48): 5 (10.4) n (%) | Nasopharyngitis (Safety and tolerability; MAD cohorts, all doses, N = 48): 3 (6.3) n (%) | Study drug-related AEs (Safety and tolerability; MAD cohorts, all doses, N = 48): 5 (10.4) n (%) | Subjects with at least 1 AE (Safety and tolerability; MAD cohorts, all doses, N = 48): 24 (50.0) n (%) | Toothache (Safety and tolerability; MAD cohorts, all doses, N = 48): 1 (2.1) n (%) | AEs reported (Safety and tolerability; SAD 100 and 200 mg cohorts): No AEs | Subjects with at least 1 AE (Safety and tolerability; SAD cohorts, 17 subjects on remibrutinib): 28.3% | AE severity: Mild (Safety and tolerability; SAD cohorts, all doses, N = 60): 16 (26.7) n (%) | AE severity: Moderate (Safety and tolerability; SAD cohorts, all doses, N = 60): 1 (1.7) n (%) | Headache (Safety and tolerability; SAD cohorts, all doses, N = 60): 6 (10.0) n (%) | Nasopharyngitis (Safety and tolerability; SAD cohorts, all doses, N = 60): 4 (6.7) n (%) | Study drug-related AEs (Safety and tolerability; SAD cohorts, all doses, N = 60): 7 (11.7) n (%) | Subjects with at least 1 AE (Safety and tolerability; SAD cohorts, all doses, N = 60): 17 (28.3) n (%) | subjects with AEs suspected to be related to the study drug (Safety and tolerability; SAD cohorts, all on remibrutinib, of 80 subjects): 7 subjects | changes in hematology, biochemistry, urinalysis parameters (vital signs, ECG) (Safety and tolerability; all cohorts): No clinically significant changes | dose-limiting toxicity (Safety and tolerability; all doses): without any dose‐limiting toxicity | dose-limiting toxicity (Safety and tolerability; all doses, listed as remibrutinib): No dose‐limiting toxicity | tolerability (Safety and tolerability; all evaluated doses, up to 600 mg oral): well‐tolerated | SAEs or deaths (Safety and tolerability; any cohort, overall summary): No SAEs or deaths | risk of bleeding (Safety and tolerability; any dose, bruising log and coagulation testing): no increased risk of bleeding | solubility [3]: low solubility
